Assay results published in ChEMBL document CHEMBL4052823, “Extra Sugar on Vancomycin: New Analogues for Combating Multidrug-Resistant Staphylococcus aureus and Vancomycin-Resistant Enterococci” (J Med Chem, 2018).
≈ marks a conversion by molar mass, not a printed value. Calls of active or inactive are those of the source. The rule behind the calls is not given here.

Columns and labels:
[1] = AUClast in CD1 mouse at 5 mg/kg, iv; assay type: ADME, organism-based; design: dose 5 mg/kg, route intravenous, time 0 - last; details: in vivo
How it was run: (§1)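 Fasted male CD-1 mice (18−22 g), 5 mg/kg single dose into the tail vein, 6 per group. Blood sampled at 0.25, 0.75, 2, 4, 8 and 24 h and analysed by UPLC-MS/MS. T1/2, AUClast, AUCINF_obs, CL_obs, MRTINF_obs and VSS_obs were calculated for each animal from its time−concentration curve.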

[2] = Clearance in CD1 mouse at 5 mg/kg, iv; assay type: ADME, organism-based; details: in vivo; how it was run: as §1
Staphylococcus aureus [3] = assay: Antibacterial activity against healthcare-associated methicillin-resistant/vancomycin-intermediate Staphylococcus aureus Mu50 after 24 hrs by broth microdilution method; assay type: functional; details: Mu50, 24 h
How it was run: (§2)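 Broth microdilution in cation-adjusted Mueller-Hinton II broth. DMSO stocks were diluted in broth and twofold serially from 128 to 0.0625 μg/mL or lower. Each well was inoculated with ~10^5 CFU of exponential-phase bacteria and incubated at 37 °C for 24 h. MIC was the lowest concentration giving complete growth inhibition, read per CLSI. Growth controls contained broth plus DMSO.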

Staphylococcus aureus [4] = assay: Potency index, ratio of telavancin MIC90 to test compound MIC90 for vancomycin/methicillin-susceptible Staphylococcus aureus Newman […]; assay type: functional
Enterococcus faecium [5] = assay: Antibacterial activity against glycopeptide-resistant Enterococcus faecium Efm-HS-06188 vanA after 24 hrs by broth microdilution method; assay type: functional; details: Efm-HS-06188, 24 h; how it was run: as §2
Enterococcus faecium [6] = assay: Potency index, ratio of oritavancin MIC90 to test compound MIC90 for glycopeptide-resistant Enterococcus faecium Efm-HS-vb01 vanB; assay type: functional
Enterococcus faecium [7] = assay: Antibacterial activity against glycopeptide-resistant Enterococcus faecium Efm-HS-vb01 vanB after 24 hrs by broth microdilution method; assay type: functional; details: Efm-HS-vb01, 24 h; how it was run: as §2
Blood = assay: Drug uptake in CD1 mouse blood at 5 mg/kg, iv; assay type: ADME, organism-based; details: in vivo; how it was run: as §1
[8] = MRT (infinity) in CD1 mouse at 5 mg/kg, iv; assay type: ADME, organism-based; details: in vivo; how it was run: as §1
[9] = Half life in CD1 mouse at 5 mg/kg, iv; assay type: ADME, organism-based; details: in vivo; how it was run: as §1
Enterococcus faecium [10] = assay: Potency index, ratio of telavancin MIC90 to test compound MIC90 for glycopeptide-resistant Enterococcus faecium Efm-HS-vb01 vanB; assay type: functional
[11] = Volume of distribution at steady state in CD1 mouse at 5 mg/kg, iv; assay type: ADME, organism-based; details: in vivo, read-out: Vdss
How it was run: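 Fasted male CD-1 mice (18−22 g), 5 mg/kg single dose into the tail vein, 6 per group. T1/2, AUClast, AUCINF_obs, CL_obs, MRTINF_obs and VSS_obs were calculated for each animal from its time−concentration curve.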

Enterococcus faecium [12] = assay: Antibacterial activity against glycopeptide-resistant Enterococcus faecium Efm-HS-08257 vanM after 24 hrs by broth microdilution method; assay type: functional; details: Efm-HS-08257, 24 h; how it was run: as §2
Staphylococcus aureus [13] = assay: Antibacterial activity against methicillin-resistant Staphylococcus aureus USA300 LAC infected in BALB/c mouse assessed as increase in mouse survival rate at 7 mg/kg, ip administered as single dose after 10 days relative to control; assay type: functional, organism-based
How it was run: (§3)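 Female BALB/c mice, 6−8 weeks old, were anesthetized with pentobarbital and infected retro-orbitally with ~2.35 × 10^8 CFU of exponential-phase USA300 LAC, 15 per group. A single 7 mg/kg ip dose was given 1 h after infection. Deaths were recorded daily to build survival curves.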

Enterococcus faecium [14] = assay: Antibacterial activity against glycopeptide-resistant Enterococcus faecium Efm-HS-0847 vanM after 24 hrs by broth microdilution method; assay type: functional; details: Efm-HS-0847, 24 h; how it was run: as §2
Enterococcus faecium [15] = assay: Antibacterial activity against glycopeptide-resistant Enterococcus faecium Efm-HS-0649 vanA after 24 hrs by broth microdilution method; assay type: functional; details: Efm-HS-0649, 24 h; how it was run: as §2
Staphylococcus aureus [16] = assay: Antibacterial activity against vancomycin/methicillin-susceptible Staphylococcus aureus Newman […] after 24 hrs by broth microdilution method; assay type: functional
How it was run: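 Broth microdilution in cation-adjusted Mueller-Hinton II broth. […] Each well received ~10^5 CFU of exponential-phase bacteria and was incubated at 37 °C for 24 h. MIC was taken as the lowest concentration giving complete growth inhibition, interpreted per CLSI.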

[17] = AUC (infinity) in CD1 mouse at 5 mg/kg, iv; assay type: ADME, organism-based; design: dose 5 mg/kg, route intravenous, time infinity; details: in vivo; how it was run: as §1
Staphylococcus aureus [18] = assay: Antibacterial activity against healthcare-associated methicillin-resistant/vancomycin-intermediate Staphylococcus aureus Mu50 infected in BALB/c mouse assessed as decrease in liver CFU levels at 7 mg/kg, ip administered twice in 24 hrs interval measured after 5 days; assay type: functional, organism-based
How it was run: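 Female BALB/c mice, 6−8 weeks old, were anesthetized with pentobarbital and infected retro-orbitally with ~3.8 × 10^8 CFU of exponential-phase Mu50, 12 per group. Treatment started 1 h post-infection: 7 mg/kg ip in sterile water, two doses 24 h apart. At day 5 mice were euthanized and liver homogenates plated on TSA for CFU counts. Groups were compared by two-tailed Mann−Whitney test.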

[19] = Binding affinity to Ac2Lys-dAla-dAla at 2 mM by 1H-13C HSQC NMR method
How it was run: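 Constant-time [13C,1H]-HSQC at 600 MHz. The compound (2 mM in D2O, pH 3.1, 25 °C) was recorded alone, then again after adding Ac2Lys-dAla-dAla to a final 10 mM under the same conditions. Spectra were overlaid.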

HK-2 = assay: Cytotoxicity against human HK2 cells assessed as decrease in cell viability at 10 to 100 uM after 72 hrs by CCK8 assay; assay type: cell-based; details: hk-2, 72 h
How it was run: (§4)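 HK-2 and HL-7702 cells were seeded at ~5000 cells/well, incubated overnight, then exposed to compound at final 10, 50 and 100 μM for 72 h. CCK-8 was added for 1.5 h at 37 °C and OD450 read. Viability was OD treated / OD untreated × 100, with triplicates.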

Staphylococcus aureus [20] = assay: Antibacterial activity against methicillin-resistant Staphylococcus aureus USA300 LAC infected in BALB/c mouse assessed as mouse survival rate at 7 mg/kg, ip administered as single dose measured after 10 days relative to control; assay type: functional; details: 240 h; how it was run: as §3
L02 = assay: Cytotoxicity against human HL7702 cells assessed as decrease in cell viability at 10 to 100 uM after 72 hrs by CCK8 assay; assay type: cell-based; details: l02, 72 h; how it was run: as §4

Row | SMILES | AUC(0-t) [1] | clearance [2] | MIC90 (Staphylococcus aureus [3]) | Ratio (Staphylococcus aureus [4]) | MIC (Enterococcus faecium [5]) | Ratio (Enterococcus faecium [6]) | MIC (Enterococcus faecium [7]) | Drug uptake (Blood) | MRT inf [8] | half-life [9] | Ratio (Enterococcus faecium [10]) | Vd [11] | MIC (Enterococcus faecium [12]) | MIC (Enterococcus faecium [14]) | MIC (Enterococcus faecium [15]) | MIC90 (Staphylococcus aureus [16]) | AUC(0-inf) [17] | further results
1 | CN[C@H](CC(C)C)C(=O)N[C@H]1C(=O)N[C@@H](CC(N)=O)C(=O)N[C@H]2C(=O)N[C@H]3C(=O)N[C@H](C(=O)N[C@H](C(=O)O)c4cc(O)c(CN[C@H]5C(O)O[C@H](CO)[C@H](O)[C@@H]5O)c(O)c4-c4cc3ccc4O)[C@H](O)c3ccc(c(Cl)c3)Oc3cc2cc(c3O[C@@H]2O[C@H](CO)[C@@H](O)[C@H](O)[C@H]2O[C@H]2C[C@](C)(NCc3ccc(-c4ccc(C(F)(F)F)cc4)cc3)[C@H](O)[C@H](C)O2)Oc2ccc(cc2Cl)[C@H]1O (stereo not given in full) | 20100 ng·h/mL | 3.45 mL/min/kg | 0.12 µg/mL (≈ 0.064 µM) | 8 - 16 | 1 µg/mL (≈ 0.533 µM) | 4 | ≤ 0.06 µg/mL | > 1 µg/mL | 4.41 h | 3.45 h | 16 | 0.9 L/kg | 2 µg/mL (≈ 1.07 µM) | 4 µg/mL (≈ 2.13 µM) | 1 µg/mL (≈ 0.533 µM) | 0.015 µg/mL (≈ 0.008 µM) | 24300 ng·h/mL | Activity (Staphylococcus aureus [13]): Active
2 | CN[C@H](CC(C)C)C(=O)N[C@H]1C(=O)N[C@@H](CC(N)=O)C(=O)N[C@H]2C(=O)N[C@H]3C(=O)N[C@H](C(=O)N[C@H](C(=O)O)c4cc(O)c(CNCCO[C@@H]5O[C@H](CO)[C@H](O)[C@H](O)[C@H]5O)c(O)c4-c4cc3ccc4O)[C@H](O)c3ccc(c(Cl)c3)Oc3cc2cc(c3O[C@@H]2O[C@H](CO)[C@@H](O)[C@H](O)[C@H]2O[C@H]2C[C@](C)(NCc3ccc(-c4ccc(C(F)(F)F)cc4)cc3)[C@H](O)[C@H](C)O2)Oc2ccc(cc2Cl)[C@H]1O | 16600 ng·h/mL | 4.42 mL/min/kg | 0.25 µg/mL (≈ 0.13 µM) | 8 - 16 | 1 µg/mL (≈ 0.521 µM) | 4 | ≤ 0.06 µg/mL | > 1 µg/mL | 4.21 h | 2.94 h | 16 | 1.08 L/kg | 2 µg/mL (≈ 1.04 µM) | 8 µg/mL (≈ 4.17 µM) | 2 µg/mL (≈ 1.04 µM) | 0.03 µg/mL (≈ 0.0156 µM) | 20000 ng·h/mL | Activity (Staphylococcus aureus [18]): Active; Activity [19]: Active; Activity (HK-2): Non-Toxic; survival at 7 mg/kg (Staphylococcus aureus [20]): 86.7%; Activity (L02): Non-Toxic
